Read-outs that look alike come from different tables or passages of the source. Marks after values point to notes of the source that are not given here.
How the values were obtained:
[1] = estimated from literature data, cited from earlier work
[2] = test system: EWS-FLI1 and Sp1 mRNA; experiment: TC32 xenograft tumor tissue mRNA analysis; assay type: in vivo, mice; conditions: tumors collected 6 h after the sixth dose, n = 3/group
Summary of the method: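 Three mice per group were taken from the q3dx8 IV xenograft study. Tumors were resected 6 h after the 6th dose, rinsed in sterile PBS, snap-frozen in liquid nitrogen and stored at −80 °C. Tissue was cut semifrozen and ground under liquid nitrogen. Total RNA was extracted in RLT lysis buffer with a silica-column kit.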

[3] = target: EWS-FLI1 (Homo sapiens, UniProt Q01543+Q01844); conditions: 10 μM, 6 h incubation, TC32 cells; DMSO control 48.9 °C
[4] = test system: EWS-FLI1 mRNA; experiment: Target gene mRNA expression by qRT-PCR in TC32 cells; assay type: cell-based; conditions: 6 h incubation
Summary of the method: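 TC32 cells, 300,000/well, were DPBS-washed at ~75% confluence (48–72 h). They were exposed 6 h to test compound at 0, 30, 100, 300 nM or mithramycin at 0, 10, 30, 100 nM. After trypsin collection, RNA was isolated and reverse-transcribed. mRNA was quantified by qRT-PCR relative to GAPDH (ΔΔCt). SEM is from at least two biological replicates.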

[5] = test system: TC32 Ewing sarcoma cells; experiment: 72 h growth inhibition; assay type: cell-based
[6] = test system: Sp1, VEGFA and BCL-2 mRNA; experiment: Target gene mRNA expression by qRT-PCR in PC3 cells; assay type: cell-based; conditions: 6 h treatment
Summary of the method: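 PC3 cells, 300,000/well, were washed with DPBS at ~75% confluence (48–72 h). They were treated 6 h with test compound at 0, 100, 300, 1000 nM or mithramycin at 0, 30, 100, 300 nM. Cells were harvested by trypsin; RNA was isolated and cDNA made. qRT-PCR expression was calculated relative to GAPDH (ΔΔCt). Error bars are SEM of at least two biological replicates.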

[7] = test system: EWS-FLI1 and NR0B1 protein; conditions: TC32 cells, 24 h, 10, 30 and 300 nM
[8] = test system: TC32 tumors; experiment: TC32 cell line xenograft efficacy in nu/nu mice; assay type: in vivo; conditions: for effect on survival (and tumor volume) / median survival: q3dx8 IV, MTMox32E […] mg/kg, MTM 1 mg/kg; for median survival: vehicle 22 days
Summary of the method: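 TC32 cells in 1:1 RPMI (no FBS)/Matrigel, 1.0 × 10^6 cells per 100 μL, injected subcutaneously into the flank of female athymic nu/nu mice. Mice with tumors of at least 50 mm3 (14–28 days post implantation) were randomized. Dosing was IV bolus in 5% Kolliphor EL/2% DMSO/93% saline. Tumor volume was measured every 3 days, with euthanasia at 20 mm tumor length. Tumor volume was compared at day 16 by one-way ANOVA; survival by log-rank (Holm-Sidak).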

[9] = test system: CMV promoter; conditions: cited from earlier work
[10] = test system: EWS-FLI1 transcriptional activity (NR0B1 promoter); conditions: read-out: EC50 in a similar reporter cell line; cited from earlier work
[11] = test system: PC3 prostate cells; conditions: read-out: PC3 GI50, 72 h; cited from earlier work
[12] = test system: EWS-FLI1 transcriptional activity (NR0B1 promoter); experiment: Luciferase reporter assay, NR0B1 promoter, in TC32 cells; assay type: cell-based; conditions: read-out: EC50, NR0B1-mediated luciferase expression; 12 h incubation
[13] = test system: TC32 Ewing sarcoma cells; conditions: 72 h; cited from earlier work

CO[C@@H]([C@@H]1Cc2cc3cc(O[C@H]4CC(O[C@H]5CC(O)[C@H](O)C(C)O5)[C@H](O)C(C)O4)c(C)c(O)c3c(O)c2C(=O)[C@H]1O[C@H]1CC(O[C@H]2CC(O[C@H]3CC(O)[C@H](O)C(C)O3)[C@@H](O)C(C)O2)[C@H](O)C(C)O1)[C@@H](O)C(C)=O (some centres unmarked) [EC-8042]
clearance (CL/F) ([1]; IP, 24 mg/kg, CL/F): 7197^b mL/h/kg | dose-normalized systemic exposure (AUC/D) ([1]; IP, 24 mg/kg): 202 kg·ng·h/mL/mg | volume of distribution (Vd) ([1]; IP, 24 mg/kg): 11.259 L/kg

CO[C@@H]([C@@H]1Cc2cc3cc(O[C@H]4C[C@@H](O[C@H]5C[C@@H](O)[C@H](O)[C@@H](C)O5)[C@H](O)[C@@H](C)O4)c(C)c(O)c3c(O)c2C(=O)[C@H]1O[C@H]1C[C@@H](O[C@H]2C[C@@H](O[C@H]3C[C@](C)(O)[C@H](O)[C@@H](C)O3)[C@@H](O)[C@@H](C)O2)[C@H](O)[C@@H](C)O1)[C@@H](O)C(C)=O [MTM SK]
clearance (CL) ([1]; IV, 18 mg/kg): 43.17 mL/min/kg | dose-normalized systemic exposure (AUC/D) ([1]; IV, 18 mg/kg): 386 kg·ng·h/mL/mg | volume of distribution (Vd) ([1]; IV, 18 mg/kg): 0.857 L/kg

(E)-3-(2′-{2-[(Methyl l-Phenylalanyl-l-tryptophanate)amino]-2-oxoethoxy}imino) MTM [MTMox32E]
EWS-FLI1 and Sp1 mRNA levels in tumor [2]: reduced mRNA levels of both EWS-FLI1 (p = 0.002) and Sp1 (p = 0.04) | Tagg of EWS-FLI1 [3]: 51.7 °C | EWS-FLI1 mRNA levels [4]: decreased EWS-FL1 mRNA levels in a concentration-dependent manner | TC32 GI50 [5]: 79 nM | Sp1, VEGFA and BCL-2 mRNA [6]: minimally affected Sp1, VEGFA, and BCL-2 | EWS-FLI1 protein levels [7]: did not affect the protein levels of EWS-FLI1 | NR0B1 protein expression [7]: greatly diminished the expression of NR0B1 | effect on survival (and tumor volume) [8]: significant in comparison to control (p = 0.0001) and MTM (p = 0.0385) | median survival [8]: 38 days | effect on survival ([8]; qMWFx2, 14 mg/kg): statistically significant improvement in survival over vehicle control group

mithramycin A [MTM]
EWS-FLI1 and Sp1 mRNA levels in tumor [2]: reduced Sp1 mRNA levels (p = 0.003), but not EWS-FLI1 | EWS-FLI1 mRNA levels [4]: decreased EWS-FL1 mRNA levels in a concentration-dependent manner | effect on cells expressing luciferase under the control of a CMV promoter [9]: had no effect | Sp1, VEGFA and BCL-2 mRNA [6]: minimally affected Sp1, VEGFA, and BCL-2 | EC50 [10]: 5 to 100 nM | GI50 [11]: 83 nM | EC50 [12]: 68 nM | TC32 GI50 [13]: 32 nM | effect on survival (and tumor volume) [8]: not statistically different than the control group | median survival [8]: 31 days

Source: publication PMC7810150 (Journal of medicinal chemistry, 2020)
